From PubChem BioAssay
An excerpt weighted towards active compounds, which were near 9.2% of everything screened.
Dynein transport – blocks dynein driven cargo transport along microtubules; 3617.4 mouse cells, GR-EGFP nuclear translocation imaging; test concentration mostly 20 µM; stimulated with dexamethasone, 1 µM; hits give low values; z-score, hits read low; 220,000 tested, 0.47% active; AID 1381;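 active means plate z-score of nuclear minus cytoplasmic receptor signal below a set negative limit, without overly bright fluorescence or cell loss, cut at about -3.5 in these data, passing the limit was not always enough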;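 further: z-score of nuclear minus cytoplasmic ring GR-EGFP intensity difference per well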
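Also added: dexamethasone, 1.0 µM final. Medium: tet-free, stripped-serum medium. Detection: fixed, Hoechst-stained cells imaged at 10x for EGFP. Read-out: nuclear-to-cytoplasmic GR-EGFP distribution per well. Times: induction 48 h, compound 1 h, agonist 30 min.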
bCat KO growth – beta-catenin-lacking colon tumor cell growth suppression. HCT116 beta-catenin knockout viability, CellTiter-Glo, 60 h; hits give low values. viability, % at 10 µM. 140,000 tested, 1.5% active;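 active means viability at or under a set limit, the compound median less 4 SD, cut at about 6% in these data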;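 further: 0% = Hyamine 1622 control at 20 µM and 100% = untreated cell control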
Lmaj promast – reduces viability of Leishmania major promastigotes. resazurin fluorescence viability. inhibition, % at 10 µM. 200,000 tested, 9% active. AID 1063; in the data active means inhibition above about 50%;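 further: promastigotes grown with compound for 44 hours at 28 °C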
Autophagy HCS – alters autophagy in cells. MEF GFP-LC3 puncta imaging; test concentration mostly 10 µM. calls only at 10 µM (by protocol). 190,000 tested, 0.98% active. AID 463193;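 active means percentage of spot-positive cells more than 3 SD above its plate mean, without a fluorescence outlier flag or 80% toxicity; inconclusive means no clear call, values can overlap the other calls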;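 further: spot-positive cell cutoff set from DMSO-treated cells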
PTEN del growth – growth suppressors of cells with PTEN tumor suppressor deletion. 140,000 tested, 1.2% active. HCT116 PTEN-null viability, CellTiter-Glo, 60 h; hits give low values. viability, % at 10 µM;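 active means viability at or below a set limit, 4 SD under the median of all tested compounds, cut at about 3.7% in these data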;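 further: PTEN knockout HCT116 line with beta catenin targeted HCT116 as companion control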
Dynein inh conf – dynein cargo transport inhibition, confirmation; shares compounds with Dynein transport; 3617.4 GR-EGFP nuclear translocation imaging, dexamethasone-induced; calls only at 20 µM; 1,000 tested, 69% active;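 active means inhibition of receptor movement into the nucleus at or above a set limit in both runs, with normal cell brightness and cell count; inconclusive means limit reached in only one run, brightness and count normal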;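 further: dexamethasone at 1 µM final in well for 30 min; nuclear minus cytoplasmic GR-EGFP mean intensity difference in channel 2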
Starred values were filed as active, the others as inactive; i = inactive; ? = inconclusive; . = no result shown; + = active, no number.

SMILES	Dynein transport	bCat KO growth	Lmaj promast	Autophagy HCS	PTEN del growth	Dynein inh conf
O=C1CCCC(O)=C1C(C#Cc1ccccc1)C1=C(O)CCCC1=O	-5.55*	99.8	8.6	i	107.3	+
COC(=O)c1cc(=O)n(Cc2ccc(F)cc2)c(=Nc2ccccc2)s1	-4.64*	.	.	.	.	+
O=c1oc2c3c4c(cc2c(C(F)(F)F)c1CCN1CCOCC1)CCCN4CCC3	-5.66*	86.8	31.1	?	95.8	+
COCCCN(C(=S)NC(=O)C12CC3CC(CC(C3)C1)C2)c1c(N)n(Cc2ccccc2)c(=O)[nH]c1=O	-0.337	.	-6.5	i	.	.
Cc1cc(C)cc(Cn2ncc(Cl)c(Cl)c2=O)c1	-6.13*	1.9*	18.6	i	1.6*	+
Cc1[nH]c2ccccc2c1CN1CCc2ccccc2C1	-3.83*	2.2*	99.8*	i	2.7*	i
O=C(CCN1CCN(c2ccccc2F)CC1)c1ccc(Br)cc1	-4.27*	72.7	83.3*	i	61.5	i
CC(=O)Nc1cccc(C(=O)/C=C/c2ccc[nH]2)c1	-0.592	.	.	.	.	.
CC(=O)N(C1CC(C)C(C#N)(C#N)C1(C#N)C#N)N(C)C (stereo not drawn)	-6.78*	.	-10.0	i	.	+
N#C/C(=C\c1cccs1)C(=O)c1ccccc1Cl	-4.93*	.	.	.	.	+
Cc1cc(C(=O)NCCc2ccc(S(N)(=O)=O)cc2)no1	-0.787	.	0.3	i	.	.
CCOc1nc(C#N)nc(N2CCCCC2)n1	-3.53*	50.1	4.8	i	41.8	+
COc1ccc(Cl)cc1NC(=O)CN1C(=O)CC(C)S(=O)(=O)c2ccccc21 (stereo not drawn)	0.12	.	-8.7	i	.	.
CC(C)(C)C(=O)/C=c1\s/c(=C\c2ccc(-c3ccc([N+](=O)[O-])cc3)o2)c(=O)n1CC(=O)NC(N)=O	-7.95*	.	20.0	.	.	+
O=S(=O)(Oc1ccc(Cl)cc1)c1cccc2cccnc12	0.286	.	.	.	.	.
C#CCOCCOCCOCCNc1nc(N2CCN(C(=O)Cn3cc(CCCN=C(N)N)nn3)CC2)nc(N2CCN(C(=O)Cn3cc(CCCN=C(N)N)nn3)CC2)n1	-0.00105	95.9	-3.5	i	93.3	.
O=C1/C(=C/c2ccccn2)SC(=S)N1N1CCOCC1	0.325	.	.	.	.	.
CCOC(=O)N1CCN(CCC(=O)Nc2ccccc2OC)CC1	1.49	95.7	-2.9	i	95.9	.
Cc1cc(C)n(CC(O)Cn2c3ccc(Cl)cc3c3cc(Cl)ccc32)c(=O)n1 (stereo not drawn)	-0.281	79.4	17.1	i	80.6	.
CCC(C)N(C(=O)CSc1ccc(NC(C)=O)cc1)C1CCS(=O)(=O)C1 (stereo not drawn)	-0.141	.	0.0	i	.	.
c1ccc(N2CCN(Cc3cn4cccnc4n3)CC2)cc1	0.318	98.9	-5.4	.	93.2	.
COc1oc(-c2ccccc2)nc1C(F)(F)F	-0.213	94.3	-3.3	i	107.6	.
O=c1c(Cl)c(Cl)cnn1Cc1ccccc1Cl	-3.94*	1.7*	75.8*	i	1.9*	+
CCOC(=O)C(C(=O)OCC)C(C(=O)OCC)N1CCOCC1 (stereo not drawn)	-4.56*	1.2*	100.5*	i	1.7*	+
O=C(Sc1ccccc1)c1cccc(Cn2cc(C(F)(F)F)ccc2=O)c1	-3.93*	.	.	.	.	+
SMILES	Dynein transport	bCat KO growth	Lmaj promast	Autophagy HCS	PTEN del growth	Dynein inh conf
COC(=O)c1cc(=O)n(Cc2cccs2)c(=Nc2ccccc2)s1	-4.43*	.	.	.	.	+
CC(=O)/C(=C/c1ccccc1)C(=O)Nc1ccccc1C	-6.71*	.	96.1*	i	.	+
O=C(/C=C/NNC(=O)c1ccc(Cl)cc1)c1ccccc1	-6.16*	.	-0.9	i	.	+
CC(=O)n1cc(N(C(=O)CCl)c2ccc(C)cc2)c2ccccc21	-6.01*	.	.	.	.	+
COc1ccc(CNC(=O)Cn2nnc3ccccc3c2=O)cc1	-5.26*	.	.	.	.	i
COc1ccc(-n2nc(C#N)c(Cl)cc2=O)cc1	-5.86*	.	99.5*	i	.	+
O=C(NC1CCCCC1)C(c1cccnc1)N(C(=O)CCl)c1cccc(Cl)c1 (stereo not drawn)	-4.25*	3.9*	99.8*	i	3.1*	+
Cc1ccc(C)c(N2CCN(C(=O)C3CCN(S(=O)(=O)c4c(C)noc4C)CC3)CC2)c1	-0.798	.	.	.	.	.
CC(C)[C@H](NC(=O)OC(C)(C)C)C(=O)N/N=C/c1ccc2nccnc2c1	0.0878	.	.	.	.	.
COCCCNC(=O)c1ccc2c3c(onc13)-c1ccccc1C2=O	-4.88*	.	.	.	.	+
COc1ccccc1NS(=O)(=O)c1cc([N+](=O)[O-])ccc1N/N=C/c1sc(N2CCOCC2)nc1-c1ccccc1	-11.8	80.7	36.4	+	75.9	i
COC(=O)c1cc(=O)n(Cc2ccc(OC)c(OC)c2)c(=Nc2ccc(F)cc2)s1	-4.35*	2.0*	6.8	i	2.0*	+
CSCCC(NC(=O)c1cc([N+](=O)[O-])ccc1Cl)C(=O)O (stereo not drawn)	-0.0402	112.4	-4.3	i	89.4	.
O=[N+]([O-])c1ccc(/C=C/C2=NN(c3ccccc3)C(c3ccco3)C2)o1 (stereo not drawn)	-6.82	.	42.5	+	.	+
O=C(CN1CCN(S(=O)(=O)c2ccccc2F)CC1)NC1CCCC1	-0.54	.	-4.4	i	.	.
N#Cc1cccc(NC(=O)CN2NS(=O)(=O)c3ccccc3C2=O)c1	-0.47	92.0	0.6	i	101.6	.
CCN(C(=O)c1coc(=O)c(Br)c1)c1ccc2c(c1)OCO2	-4.78*	83.2	5.9	i	84.9	+
C/C=C(/C)C(=O)Nc1cccc(C2=NOC3(C2)C[C@@H](C(N)=O)N(C(=O)/C=C/CC)C3)c1 (stereo partly drawn)	0.0821	.	.	.	.	.
O=C(NCCc1c[nH]c2ccccc12)C(F)(F)F	0.3	90.4	-3.8	i	97.5	.
CCOC(=O)/C(=N\Nc1ccc(Br)cc1)N1CCN(c2ccccc2OC)CC1	-0.316	.	9.3	i	.	.
O=S(=O)(c1cnc(Cl)c(Br)c1)N1CCc2ccccc21	-4.7*	.	.	.	.	+
COc1ccccc1CN1CCN(Cc2nc(Cc3ccccc3)no2)CC1	-0.705	.	-1.9	i	.	.
CC1CCCN(Cc2cnc(Cl)s2)C1 (stereo not drawn)	0.31	96.4	-6.0	i	96.2	.
N#C/C(=C\N1CCOCC1)C(N)=O	-0.386	.	.	.	.	.
